{"data": "Measurements collected from several papers", "Neuronal acetylcholine receptor; alpha3/beta2": "Neuronal acetylcholine receptor; alpha3/beta2 (Rattus norvegicus, UniProt P04757+P12390)", "AKR1C2": "Aldo-keto reductase family 1 member C2 (AKR1C2, Homo sapiens, UniProt P52895)"}
{"Structure (SMILES)": "CNC(=O)c1ccc(-c2cnn3ccc(C(=O)N(C)c4ccc(Cl)c(C(=O)OC)c4)cc23)cc1", "target": "Serine/threonine-protein kinase Nek11 (NEK11, Homo sapiens, UniProt Q8NG66)", "test": "enzyme activity, inhibitor", "IC50 [µM]": "> 30"}
{"Structure (SMILES)": "COc1ccc2[nH]c3c(c2c1)CCN(C)CC3", "target": "Neuronal acetylcholine receptor; alpha3/beta2", "test": "ion current, antagonist, two-electrode voltage clamp", "setting": "oocytes", "IC50 [µM]": 28.3}
{"Structure (SMILES)": "O=C(NC[C@H]1C[C@@H]2CCN1C[C@@H]2CN1C[C@@H]2C[C@H](C1)c1cccc(=O)n1C2)c1ccc2c(c1)OCO2", "target": "Atypical kinase COQ8A, mitochondrial (COQ8A, Homo sapiens, UniProt Q8NI60)", "test": "ligand displacement, TR-FRET", "IC50 [µM]": 13.7}
{"Structure (SMILES)": "O=C(O)C(F)F", "target": "AKR1C2", "test": "enzyme activity, inhibitor, fluorescence", "IC50 [µM]": "> 50"}
{"Structure (SMILES)": "CC[C@H](C)[C@H](NC(C)=O)C(=O)N[C@@H](CCC(=O)O)C(=O)N[C@H](C(=O)N[C@H](C=O)CC(=O)O)[C@@H](C)O", "target": "Caspase-4 (Casp4, Mus musculus, UniProt P70343)", "test": "enzyme activity, inhibitor", "IC50 [µM]": 0.162}
{"Structure (SMILES)": "COC(=O)c1cc(N(C)C(=O)c2ccn3ncc(-c4ccc(C(=O)O)cc4)c3c2)ccc1Cl", "target": "Vascular endothelial growth factor receptor 1 (FLT1, Homo sapiens, UniProt P17948)", "test": "enzyme activity, inhibitor", "IC50 [µM]": "> 30"}
{"Structure (SMILES)": "O=C(O)C(F)(OC(F)(F)C(F)(F)C(F)(F)F)C(F)(F)F (centres unmarked)", "target": "AKR1C2", "test": "enzyme activity, inhibitor, fluorescence", "IC50 [µM]": 13.8}
{"Structure (SMILES)": "COc1ccc2c3c([nH]c2c1)CCN(C)CC3", "target": "Neuronal acetylcholine receptor; alpha3/beta2", "test": "ion current, antagonist, two-electrode voltage clamp", "setting": "oocytes", "IC50 [µM]": 27.6}
